From ChEMBL document CHEMBL1132452, “Synthesis and anticonvulsant activity of novel and potent 2,3-benzodiazepine AMPA/kainate receptor antagonists” (J Med Chem, 1999)

Experiments:
Mus musculus [1] = species: Mus musculus; experiment: The compound was tested for locomotor deficit (rotarod test) in Swiss mice.
Mus musculus [2] = species: Mus musculus; experiment: The compound was tested for Anticonvulsant activity against Pentylenetetrazole (PTZ) induced seizures in Swiss mice; assay type: functional
Method in brief: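 Male Swiss mice (20–26 g, 42–48 days) pretreated ip with the compound in 30% DMSO/70% saline, then 45 min later PTZ 85 mg/kg (CD97) sc. Observed for 30 min; protection was absence of clonic spasms lasting at least 5 s. ED50 by Litchfield–Wilcoxon, at least 32 animals.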

[3] = Relative lipophilicity of the compound; assay type: physicochemical; details: reversed-phase TLC, acetone/water 2:1
Method in brief: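 Reversed-phase TLC on plates dried at 105 °C for 1 h. Mobile phase acetone/water 2:1 (v/v). Compound in CHCl3 (3 mg/mL), 1 µL spotted. Five runs, each with a different placement on the plate. Mean Rf converted by Rm = log[(1/Rf) − 1]; higher Rm means higher lipophilicity.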

Mus musculus [4] = species: Mus musculus; experiment: The compound was tested for Anticonvulsant activity against maximal electroshock (MES) induced seizures in Swiss mice.; assay type: functional
Method in brief: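 Swiss mice given the compound ip in 30% DMSO/70% saline, then 45 min later ear-clip electroshock (50 mA, 20 ms pulses, 35 Hz, 400 ms). Protection was abolition of tonic hindlimb extension. Four to five doses, 8–10 mice each; ED50 by Litchfield–Wilcoxon.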

Mus musculus [5] = species: Mus musculus; experiment: The compound was tested for Anticonvulsant activity against audiogenic seizures in DBA/2 mice in clonic phase; assay type: functional
Method in brief: (§1)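 Male DBA/2 mice (8–12 g, 22–25 days), groups of 10 per dose, given the compound ip in 30% DMSO/70% saline at doses within 3.3–200 µmol/kg. Sound stimulation 30 min later; latency and incidence of seizure phases scored. ED50 per phase by Litchfield–Wilcoxon, at least 32 animals per value.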

Mus musculus [6] = species: Mus musculus; experiment: The compound was tested for Anticonvulsant activity against audiogenic seizures in DBA/2 mice in tonic phase; assay type: functional
Method in brief: as §1

Mus musculus [7] = experiment: The compound was tested for Anticonvulsant activity against audiogenic seizures in DBA/2 mice in clonic phase. 120 min after ip administration.; assay type: functional; details: 2 h
Method in brief: (§2)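 Time course in male DBA/2 mice (8–12 g, 22–25 days) after ip dosing in 30% DMSO/70% saline, with auditory stimulation at the stated time after injection. Groups of 10 mice per time point; clonic-phase ED50 (95% confidence limits) by Litchfield–Wilcoxon, at least 32 animals per value.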

Mus musculus [8] = species: Mus musculus; experiment: The compound was tested for Anticonvulsant activity against AMPA induced seizures in DBA/2 mice in tonic phase; assay type: functional
Mus musculus [9] = experiment: The compound was tested for Anticonvulsant activity against audiogenic seizures in DBA/2 mice in clonic phase. 30 min after ip administration.; assay type: functional; details: 0.5 h
Method in brief: as §2

Mus musculus [10] = species: Mus musculus; experiment: The compound was tested for Anticonvulsant activity against audiogenic seizures in DBA/2 mice after pretreatment with Aniracetam in clonic phase; assay type: functional
Method in brief: (§3)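 Male DBA/2 mice (8–12 g, 22–25 days) given aniracetam 50 nmol icv 30 min before the ip compound (30% DMSO/saline), i.e. 60 min before auditory stimulation. Clonic or tonic phase incidence scored; ED50 by Litchfield–Wilcoxon, at least 32 animals.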

Mus musculus [11] = species: Mus musculus; experiment: The compound was tested for Anticonvulsant activity against KA induced seizures in DBA/2 mice.; assay type: functional
Mus musculus [12] = experiment: The compound was tested for Anticonvulsant activity against audiogenic seizures in DBA/2 mice in clonic phase. 90 min after ip administration.; assay type: functional; details: 1.5 h
Method in brief: as §2

Mus musculus [13] = experiment: The compound was tested for Anticonvulsant activity against audiogenic seizures in DBA/2 mice in clonic phase. 15 min after ip administration.; assay type: functional; details: 0.25 h
Method in brief: as §2

Mus musculus [14] = species: Mus musculus; experiment: The compound was tested for Anticonvulsant activity against audiogenic seizures in DBA/2 mice after pretreatment with Aniracetam in tonic phase.; assay type: functional
Method in brief: as §3

Mus musculus [15] = species: Mus musculus; experiment: The compound was tested for Anticonvulsant activity against AMPA induced seizures in DBA/2 mice clonic phase.; assay type: functional
Mus musculus [16] = experiment: The compound was tested for Anticonvulsant activity against audiogenic seizures in DBA/2 mice in clonic phase. 60 min after ip administration.; assay type: functional; details: 1 h
Method in brief: as §2

Mus musculus [17] = experiment: The compound was tested for Anticonvulsant activity against audiogenic seizures in DBA/2 mice in clonic phase. 45 min after ip administration.; assay type: functional; details: 0.75 h
Method in brief: as §2

Structure (SMILES) | TD50 (Mus musculus [1]) [µM/kg] | ED50 (Mus musculus [2]) [µmol/kg] | Rm [3] | ED50 (Mus musculus [4]) [µmol/kg] | ED50 (Mus musculus [5]) [µmol/kg] | ED50 (Mus musculus [6]) [µmol/kg] | ED50 (Mus musculus [7]) [µmol/kg] | ED50 (Mus musculus [8]) [µmol/kg] | ED50 (Mus musculus [9]) [µmol/kg] | ED50 (Mus musculus [10]) [µmol/kg] | ED50 (Mus musculus [11]) [µmol/kg] | ED50 (Mus musculus [12]) [µmol/kg] | ED50 (Mus musculus [13]) [µmol/kg] | ED50 (Mus musculus [14]) [µmol/kg] | ED50 (Mus musculus [15]) [µmol/kg] | ED50 (Mus musculus [16]) [µmol/kg] | ED50 (Mus musculus [17]) [µmol/kg]
CCCNC(=O)N1N=C(c2ccc(N)cc2)c2cc3c(cc2CC1=O)OCO3 | 182 | > 100 | -0.25 | 76.5 | 69.4 | 49.2 | – | – | – | – | – | – | – | – | – | – | –
Nc1ccc(C2=NN=C(S)Cc3cc4c(cc32)OCO4)cc1 | 39.8 | 25.2 | -0.269 | 9.79 | 11.8 | 5.09 | > 50 | 11.5 | 11.8 | 31.4 | 15.6 | 45 | 5.9 | 16.3 | 15.6 | 19.6 | 13.4
CCNC(=O)N1N=C(c2cccc(N)c2)c2cc3c(cc2CC1=O)OCO3 | 126 | 90.7 | -0.323 | 60.2 | 44.9 | 32.1 | – | – | – | – | – | – | – | – | – | – | –
Nc1ccc(C2=NNC(=O)Cc3cc4c(cc32)OCO4)cc1 | 99.1 | 71.8 | -0.552 | 32.1 | 15.4 | 10.9 | > 50 | 28.5 | 15.4 | 62.6 | 19.6 | > 50 | 7.55 | 39.6 | 37.9 | 21.3 | 18.7
SC1=NN=C(c2ccccc2)c2cc3c(cc2C1)OCO3 | 97.1 | 80.3 | -0.185 | 37.8 | 23.8 | 18.8 | – | – | 23.8 | – | – | – | – | – | – | – | –
CNC(=O)N1N=C(c2cccc(N)c2)c2cc3c(cc2CC1=O)OCO3 | 48.9 | 19.6 | -0.441 | 21.4 | 13.6 | 11.2 | – | – | 13.6 | – | – | – | – | – | – | – | –
CCCNC(=O)N1N=C(c2cccc(N)c2)c2cc3c(cc2CC1=O)OCO3 | >100 | > 100 | -0.181 | > 100 | 85.3 | 63.8 | – | – | – | – | – | – | – | – | – | – | –
Nc1cccc(C2=NN=C(S)Cc3cc4c(cc32)OCO4)c1 | 53.7 | 40.2 | -0.213 | 30.9 | 16.7 | 8.88 | > 50 | 26.2 | 16.7 | 65.2 | 18.6 | 45.2 | 32.6 | 85.9 | 32.8 | 22.4 | 15.2
CCCCNC(=O)N1N=C(c2ccc(N)cc2)c2cc3c(cc2CC1=O)OCO3 | 108 | > 100 | -0.11 | 79.7 | 38.7 | 32.6 | – | – | – | – | – | – | – | – | – | – | –
CCNC(=O)N1N=C(c2ccc(N)cc2)c2cc3c(cc2CC1=O)OCO3 | 134 | 68.2 | -0.368 | 52.5 | 35 | 23.8 | – | – | – | – | – | – | – | – | – | – | –
CCCCNC(=O)N1N=C(c2cccc(N)c2)c2cc3c(cc2CC1=O)OCO3 | 56.2 | 36.4 | -0.075 | 26.6 | 18.1 | 12.7 | – | – | – | – | – | – | – | – | – | – | –
CNC(=O)N1N=C(c2ccc(N)cc2)c2cc3c(cc2CC1=O)OCO3 | 48.6 | 16.3 | -0.459 | 18.6 | 12.4 | 8.7 | 40.8 | 10.3 | 12.4 | 33.9 | 8.61 | 19.4 | 14.3 | 31 | 18.6 | 13 | 12.1
O=C1Cc2cc3c(cc2C(c2ccccc2)=NN1)OCO3 | 159 | 78 | -0.215 | 42.6 | 43.3 | 40.6 | – | – | 43.3 | – | – | – | – | – | – | – | –
Nc1cccc(C2=NNC(=O)Cc3cc4c(cc32)OCO4)c1 | 101 | 40.5 | -0.484 | 19.3 | 18 | 12.7 | > 50 | 23.8 | 18 | 55 | 23.2 | 47.1 | > 50 | 40.6 | 29.2 | 26.3 | 19.1
CC1=NN=C(c2ccc(N)cc2)c2cc3c(cc2C1)OCO3 [GYKI-52466] | 76.1 | – | -0.404 | – | – | – | > 50 | – | – | – | 27.8 | > 50 | 10.8 | – | – | – | 37.2
